PMC6397674 (Clinical cancer research : an official journal of the …, 2018)

Tests used:
[1] = test system: murine genetically engineered T-ALL and human T-ALL cell lines such as MOLT4, Jurkat, HPB-ALL and KARPAS45; conditions: cited from earlier work
[2] = for changes in complete blood count, liver and kidney functions, histopathological examination of some organs: NOD/SCID mice treated with up to 150 mg/kg
Jurkat cells = assay: Systemic T-ALL, tail-vein injection of luciferase-expressing Jurkat cells; type: in vivo, NOD/SCID mice; conditions: S2157 50 mg/kg, OG-L002 12.5 mg/kg (its MTD), twice a week for 3 weeks
T-ALL cell lines = type: cell-based, human; conditions: read-out: IC50 values, 72 hours of culture
How it was run: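 Human T-ALL cell lines (CEM, Jurkat, MOLT4, Loucy, PEER) were cultured with a range of test compound concentrations for 72 hours. IC50 was calculated from the dose-response curves. Values are means ± S.D. of three independent experiments, compared by one-way ANOVA with Tukey's multiple comparison test.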

T-ALL cells = assay: Subcutaneous T-ALL xenograft; type: in vivo, NOD/SCID mice; conditions: for side effects / size of subcutaneous tumors: intraperitoneal injection at 50 mg/kg, 3 times a week
[3] = test system: CD34-positive normal hematopoietic progenitor cells; assay: Viability of CD34-positive normal bone marrow progenitor cells; type: cell-based; conditions: 72 hours, with stem cell factor and thrombopoietin
How it was run: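 Purchased CD34-positive normal bone marrow progenitor cells were cultured with stem cell factor and thrombopoietin, without or with various concentrations of test compound, for 72 hours. Jurkat cells were treated in parallel as a control. Viability was measured by MTT reduction as a percentage of untreated controls. Values are mean ± S.D. of three independent experiments, compared by one-way ANOVA with Bonferroni post-hoc test.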

[4] = test system: mitogen-activated normal T-lymphocytes; assay: Viability of mitogen-activated normal T-lymphocytes; type: cell-based
[5] = Pharmacokinetic study, plasma and brain concentrations by LC-MS/MS; type: in vivo, NOD/SCID mice; conditions: for Brain/Plasma ratio / AUC / Brain concentration at 0.5 h / Plasma concentration at 0.5 h / T1/2 / nAUC (dose-normalized AUC): NOD.CB17-PrkdcSCID/J mice, single intraperitoneal injection, 50 mg/kg, n = 3; for Brain/Plasma ratio: 0.5 h
[6] = test system: ZEB2-positive ETP-ALL cell lines such as Loucy and PEER; assay: Efficacy in relation to ZEB2 expression in T-ALL and ETP-ALL cell lines; type: cell-based, human
MOLT4 cells [7] = assay: Isobologram / combination index analysis with anti-leukemic drugs; type: cell-based, human; conditions: 72 hours
How it was run: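 MOLT4 cells exposed to each of several anti-leukemia drugs, without or with the test compound, for 72 h to generate dose-response curves for each combination. Combination index calculated by the Chou–Talalay method; CI <1.0 taken as synergism. Mean ± S.D. from three independent experiments.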

MOLT4 cells [8] = type: in vivo, NOD/SCID mice; conditions: for effect on CNS leukemia: murine xenotransplant model, histopathological examination / imaging
primary T-ALL cells = assay: Combination with anti-leukemic drugs in primary T-ALL cells; type: cell-based, human
T-ALL = conditions: read-out: IC50 values; cited from earlier work
[9] = single intraperitoneal injection at 50 mg/kg, NOD/SCID and ICR mice

## O=C(O)c1ccc(CN2CCC(CN[C@@H]3C[C@H]3c3ccccc3)CC2)cc1 [GSK2879552]
[1]
  pro-apoptotic activity: failed to show pro-apoptotic activity

## N[C@H]1C[C@@H]1c1ccc(-c2cccc(O)c2)cc1 [OG-L002, reference compound]
[2]; NOD/SCID mice, intraperitoneal injection
  maximum tolerated dose (MTD): 12.5 mg/kg
[2]; NOD/SCID mice, intraperitoneal injection, unknown causes
  dose after which recipients died immediately: ≥ 25 mg/kg
Jurkat cells
  anti-leukemic activity in Jurkat-transplanted mice: failed to show anti-leukemic activity
T-ALL cell lines
  IC50: ≥ 20 µM

## N[C@@H]1C[C@H]1c1cc(F)cc(F)c1OCc1ccccc1 [S2101]
T-ALL cell lines
  IC50: ≥ 20 µM

## Cl.N[C@H]1CCN(C(=O)CN[C@@H]2C[C@H]2c2cc(F)cc(F)c2OCc2ccccc2)C1 [S2116]
T-ALL cells; MOLT4-inoculated NOD/SCID mice
  overall survival of MOLT4-inoculated mice: significantly prolonged
T-ALL cells
  side effects: negligible side effects, such as moderate leukocytosis and thrombocytopenia without bleeding tendency
  size of subcutaneous tumors: less than 20 % of that in the untreated control
[2]
  changes in complete blood count, liver and kidney functions, histopathological examination of some organs: no obvious changes were observed
[3]
  viability of CD34-positive normal hematopoietic progenitor cells: did not affect the viability
[4]
  viability of mitogen-activated normal T-lymphocytes: modestly inhibited
[5]
  Brain/Plasma ratio: 0.17 ± 0.03
  AUC: 41.78 ± 8.66 µM·h
  Brain concentration at 0.5 h: 1.35 ± 0.39 µmol/kg
  Plasma concentration at 0.5 h: 8.17 ± 2.80 µM
  T1/2: 10.88 ± 2.97 h
  nAUC (dose-normalized AUC): 0.84 ± 0.17 µM·h
[6]
  efficacy in ZEB2-positive ETP-ALL cell lines: relatively ineffective
MOLT4 cells [7]
  combined effect with L-asparaginase: synergistic
  combined effect with cytosine arabinoside: additive
  combined effect with dexamethasone: additive
MOLT4 cells [8]
  effect on CNS leukemia: failed to eradicate CNS disease

## CN1CCN(C(=O)CN[C@@H]2C[C@H]2c2cc(F)cc(F)c2OCc2ccccc2)CC1.Cl [S2157]
T-ALL cells
  side effects: negligible side effects, such as moderate leukocytosis and thrombocytopenia without bleeding tendency
  size of subcutaneous tumors: less than 20 % of that in the untreated control
[2]
  changes in complete blood count, liver and kidney functions, histopathological examination of some organs: no obvious changes were observed
Jurkat cells
  anti-leukemic activity in Jurkat-transplanted mice: therapeutic benefit of S2157 including the eradication of CNS disease
[3]
  viability of CD34-positive normal hematopoietic progenitor cells: did not affect the viability
[4]
  viability of mitogen-activated normal T-lymphocytes: modestly inhibited
[5]
  Brain/Plasma ratio: 13.0 ± 6.26
  AUC: 5.75 ± 3.67 µM·h
  Brain concentration at 0.5 h: 64.0 ± 3.46 µmol/kg
  Plasma concentration at 0.5 h: 5.71 ± 2.47 µM
  T1/2: 0.88 ± 0.04 h
  nAUC (dose-normalized AUC): 0.11 ± 0.07 µM·h
[5]; [9]
  brain/plasma concentration ratio relative to S2116: > 75 fold
  maximal brain concentration relative to S2116: approximately 50 fold
Primary T-ALL cells
  combined effect with L-asparaginase: synergy
  combined effect with dexamethasone: synergy
[6]
  efficacy in ZEB2-positive ETP-ALL cell lines: relatively ineffective
MOLT4 cells [7]
  combined effect with 4-hydroxycyclophosphamide (4-OHCY): additive
  combined effect with L-asparaginase: synergistic
  combined effect with bortezomib: additive
  combined effect with dexamethasone: synergistic
MOLT4 cells [8]; 50 mg/kg ip twice a week, log-rank test, P = 0.0246
  hazard ratio against untreated mice, single agent: 0.2371
MOLT4 cells [8]; S2157 50 mg/kg ip twice a week plus dexamethasone 10 mg/kg ip 5 times a week
  hazard ratio against untreated control, combination with dexamethasone: 0.1787
MOLT4 cells [8]; murine xenografts
  neurotoxicity: without detectable neurotoxicity
MOLT4 cells [8]
  effect on CNS leukemia: CNS leukemia nearly disappeared
MOLT4 cells [8]; twice-per-week injection at either 30 mg/kg or 50 mg/kg
  growth of MOLT4 cells (bioluminescence): almost completely suppressed the growth of MOLT4 cells in most but not all mice

## Cn1cc(C(=O)Nc2ccc([C@@H]3C[C@H]3NCC3CC3)cc2)cn1 [T-3775440]
T-ALL
  IC50: > 10 µM
